High-throughput results deposited in PubChem by The Scripps Research Institute Molecular Screening Center.
mABHD4 FP – inhibits mouse alpha/beta hydrolase domain 4 | Q8VD66 | purified mABHD4, FP-Rh probe fluorescence polarization | inhibition, % at 8.92 µM | 370,000 compounds, 0.54% hits | AID 720543;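 active means inhibition exceeding the mean over every tested compound plus 3 SD, cut at about 30% in these data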;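 further: 0% = plate median of compound wells and 100% = S159A mutant with DMSO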
Target sequence (Q8VD66 whole entry, looked up, the tested form may be a part): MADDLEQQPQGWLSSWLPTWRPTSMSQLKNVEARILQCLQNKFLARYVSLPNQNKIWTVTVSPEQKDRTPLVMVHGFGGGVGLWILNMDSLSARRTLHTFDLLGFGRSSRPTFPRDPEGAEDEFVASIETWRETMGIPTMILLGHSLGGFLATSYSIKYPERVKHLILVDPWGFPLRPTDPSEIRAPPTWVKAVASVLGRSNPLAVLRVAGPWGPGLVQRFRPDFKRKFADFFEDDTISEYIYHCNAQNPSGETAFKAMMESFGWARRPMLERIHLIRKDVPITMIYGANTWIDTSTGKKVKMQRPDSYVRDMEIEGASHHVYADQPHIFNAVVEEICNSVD
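System: mouse ABHD4 enzyme, wild type / Medium: HEPES pH 7.0, NaCl, Pluronic buffer / Reagent: FP-Rh activity-based fluorescent probe / Control set: S159A mutant high control, sample median low control / Detection: fluorescence polarization with parallel and perpendicular emission, 525/598 nm / Schedule: 45 min + 60 min at 25 °C / Compound dosing: 8.92 µM, single dose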
DAGLB inh – blocks human DAGLB lipase activity; Q8NCG7; inhibition, % at 5.17 µM; HEK293T DAGLB membrane lysate, EnzChek fluorogenic substrate; AID 504411; 340,000 compounds, 0.059% hits; in the data active means inhibition above about 34%;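 further: 0% = enzyme with vehicle and 100% = wells lacking enzyme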
HTRA1 inh – HTRA1 (human) protease inhibition; recombinant HTRA1, FP-rhodamine activity-based probe, fluorescence polarization; inhibition, % at 5.96 µM; 340,000 compounds, 0.5% hits; AID 504803; in the data active means inhibition above about 36%;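 further: 0% = enzyme with DMSO and 100% = wells lacking enzyme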
Target sequence (Q92743 whole entry, looked up): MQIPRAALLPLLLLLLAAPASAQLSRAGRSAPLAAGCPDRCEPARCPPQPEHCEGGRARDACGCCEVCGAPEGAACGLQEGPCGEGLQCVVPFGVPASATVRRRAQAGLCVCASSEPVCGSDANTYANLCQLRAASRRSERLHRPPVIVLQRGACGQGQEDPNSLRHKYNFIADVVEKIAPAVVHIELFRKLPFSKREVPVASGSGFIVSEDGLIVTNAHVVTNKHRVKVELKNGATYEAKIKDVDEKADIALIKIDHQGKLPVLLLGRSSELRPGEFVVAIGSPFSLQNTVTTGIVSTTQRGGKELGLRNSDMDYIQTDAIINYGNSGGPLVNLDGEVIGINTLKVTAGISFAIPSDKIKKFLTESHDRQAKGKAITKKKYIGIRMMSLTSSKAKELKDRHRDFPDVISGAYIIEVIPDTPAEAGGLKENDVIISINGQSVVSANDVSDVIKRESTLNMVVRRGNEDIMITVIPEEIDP
SIAE inh – inhibitors of human sialic acid acetylesterase SIAE | Q9HAT2 | 370,000 compounds, 0.69% hits | SIAE FP-Rh probe binding, fluorescence polarization | AID 1053197 | inhibition, % at 9.66 µM;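 active means inhibition above a cutoff: mean of compounds within the control limits plus 3 SD of those, cut at about 17% in these data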;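 further: 0% = plate median of compound wells and 100% = probe without SIAE protein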
TCR-CD3 inh – human TCR-CD3 binding inhibition | TAMRA-labeled TCR probe fluorescence, biochemical | inhibition, % at 9.4 µM | 360,000 compounds, 0.37% hits | AID 651800;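 further: recombinant mutant TCR 2C K166C tagged with TAMRA read by polarization; 0% = receptor in buffer alone and 100% = receptor with positive control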
HTRA1 inh conf – HTRA1 (human) inhibition, confirmation; shares compounds with HTRA1 inh; recombinant HTRA1, FP-rhodamine activity-based probe, fluorescence polarization; inhibition, % at 5.96 µM; 1,600 compounds, 66% hits; AID 540248;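 active means mean inhibition over three repeats above a set limit taken from the earlier primary screen, cut at about 37% in these data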;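 further: 0% = HTRA1 with DMSO and 100% = wells lacking HTRA1; inhibitors block probe binding so polarization drops and inhibition rises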
BSA probe FL – counter-screen for TCR-CD3 interaction inhibitors: BSA probe; shares compounds with TCR-CD3 inh; TAMRA-labeled BSA probe fluorescence counterscreen; inhibition, % at 9.4 µM; 1,200 compounds, 10% hits; in the data active means inhibition above about 23%;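 further: 0% = buffer low control and 100% = reference high control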
TCR-CD3 inh conf – confirmation of human TCR-CD3 interaction inhibitors; 1,200 compounds, 48% hits; inhibition, % at 9.4 µM; TAMRA-labeled TCR probe fluorescence binding assay; shares compounds with TCR-CD3 inh
mABHD4 conf – ABHD4 (mouse) inhibition, FP confirmation. shares compounds with mABHD4 FP. purified mABHD4, FP-Rh probe fluorescence polarization. inhibition, % at 8.92 µM. 1,800 compounds, 55% hits;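 active means mean inhibition across replicates above the hit cutoff set in the primary screen, cut at about 30% in these data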;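 further: 0% = wild-type ABHD4 with DMSO and 100% = catalytically dead S159A mutant with DMSO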
SIAE inh conf – human SIAE inhibition, confirmation; shares compounds with SIAE inh; SIAE FP-Rh activity-based probe, fluorescence polarization; inhibition, % at 9.66 µM; 2,300 compounds, 13% hits; AID 1117263;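 active means mean inhibition of the replicates above the hit cutoff set in the primary screen, cut at about 17% in these data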;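 further: 0% = SIAE with DMSO and probe and 100% = probe without SIAE; inhibitors lower polarization as more probe stays unbound to SIAE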
Active calls of the source: *; i = inactive; x = no result given; + = active, no number. Sampled rows, rich in hits. Any-hit rate of the full collection: about 1.6%. Unless noted, no stated cut-off is given here; in the data, active means inhibition above about 19%; inactive means the rest.

SMILES | mABHD4 FP | DAGLB inh | HTRA1 inh | SIAE inh | TCR-CD3 inh | HTRA1 inh conf | SIAE inh conf | others
CC(C)CN=Cc1c(O)c([N+](=O)[O-])cc2oc3c(c12)CCCC3 | 20.1 | 33.0 | 43.6* | 24.2* | 6.3 | 42.8* | 1.1
Cc1c(N2C(=O)/C(=C3/C(=O)N(C)c4ccccc43)SC2=S)c(=O)n(-c2ccccc2)n1C | 5.1 | 0.2 | -3.4 | 2.7 | 8.2 | x | x
CNc1ccc(Br)cc(C(=O)/C=C/c2cccc(Cl)c2Cl)c1=O | 42.0* | 21.7 | 65.3* | 14.1 | 6.7 | 33.0 | x | mABHD4 conf=35.4*
CC1CCCN(c2cccc3c2S(=O)(=O)N(Cc2cccc(F)c2)[C@@H](C)[C@H](c2ccccc2)O3)C1 (stereo partly drawn) | 4.2 | x | x | 4.0 | -4.8 | x | x
O=C1C(NC(=O)N2c3ccccc3C=Cc3ccccc32)CCCCN1Cc1cccc(C(F)(F)F)c1 (stereo not drawn) | -14.1 | x | x | -1.1 | x | x | x
C[C@@H](NC(=O)/C(C#N)=C/c1ccc(O)c(O)c1)c1ccccc1 | 53.8* | 22.6 | 68.3* | 10.5 | 3.1 | 91.2* | x | mABHD4 conf=27.5
CC1=C[C@@H]2[C@H]3C(=O)N(Cc4ccccc4)C(=O)[C@H]3[C@@H]1[C@@H]1O[C@@]3(C(=O)N(C)c4ccccc43)C3=C(CCCC3=O)N21 | -0.6 | x | x | -5.3 | 2.2 | x | x
CC(C)N(C[C@@H]1CSCCS(=O)(=O)N1)C(C)C | 3.2 | x | x | 5.2 | -0.3 | x | x
c1ccc(-c2cc3c(ccc4nonc43)nn2)cc1 | 0.7 | -0.3 | -0.2 | -2.0 | -4.8 | x | x
COc1ccc(/C=C/S(=O)(=O)NCC(C)C)c(CNC(=O)OC(C)(C)C)c1 | -10.2 | x | x | -0.4 | x | x | x
COc1cccc(CNC(=O)Cn2c(-c3ccccc3)cc(C(C)=O)c2C)c1OC | -4.9 | x | x | -3.1 | x | x | x
Cc1ccc(S(=O)(=O)N2CCC(C(=O)NCCN3CCOCC3)CC2)cc1C | -1.7 | -1.6 | 3.2 | 9.8 | -2.9 | x | x
Cc1ccc(NS(=O)(=O)c2ccccc2Cl)c2c1CC(C)(C)O2 | -0.7 | -3.2 | -14.2 | -1.5 | 4.9 | x | x
Cc1ccc(O)c(C(C)c2c[nH]c3ccccc23)c1 (stereo not drawn) | -12.3 | x | x | -2.8 | x | x | x
COc1ccccc1C(NC(C)=O)c1cc(Cl)c2cccnc2c1O (stereo not drawn) | 5.7 | 6.8 | 48.7* | 21.9* | 5.2 | 70.9* | 13.7
COc1ccc(CN(C(=O)Cc2c[nH]c3ccccc23)C(C(=O)NC2CCCCC2)c2ccc(C)o2)cc1 (stereo not drawn) | -11.4 | -5.5 | -37.8 | -0.7 | 4.1 | x | x
O=C(NCc1ccccc1)C1Nc2ccc(OC(F)(F)F)cc2C2C=CCC12 (stereo not drawn) | 12.1 | -6.1 | 16.7 | 9.7 | -2.7 | x | x
COc1cccc2c1C(=O)c1c(O)c3c(c(O)c1C2=O)CC(O)(C(=O)CO)CC3OC1CC(N(C)C)C(O)C(C)O1 (stereo not drawn) | 78.8* | -14.6 | 67.7* | 60.6* | 147.9* | 66.5* | 40.4* | BSA probe FL=167.2*;TCR-CD3 inh conf=136.5*;mABHD4 conf=61.1*
COc1ccc(OC)c2[nH]c(C(=O)N/N=C/c3ccccc3O)cc12 | 24.0 | -0.1 | 53.9* | 34.8* | 18.1 | 22.1 | 8.5
Nc1ccc(C(=O)N/N=C\c2cc(N=Nc3cccc4ccccc34)ccc2O)cc1 | 16.0 | 31.2 | 55.5* | 36.4* | 12.6 | 91.5* | 18.7*
Oc1ccc(Nc2nc(-c3ccc4ccccc4c3)cs2)cc1 | 6.3 | 3.7 | 32.1 | 9.4 | -0.8 | x | x
COc1ccc(OC)c(N)c1 | 41.3* | 3.5 | 65.9* | 28.2* | 22.8* | 25.4 | 14.1 | BSA probe FL=21.8;TCR-CD3 inh conf=18.4;mABHD4 conf=24.4
CN(C)c1ccc(N/C=C/C(=O)C(C)(C)C)cc1 | 25.7 | 6.6 | 58.5* | 17.4* | 13.5 | 4.0 | -3.3
NS(=O)(=O)c1ccc(N=Nc2c(O)c(C(=O)O)cc3ccccc23)cc1 | 49.1* | 21.1 | 44.5* | 8.7 | -5.1 | 8.8 | x | mABHD4 conf=19.7
CNC(=S)N/N=C/c1c(C(=O)OC)cnn1-c1ccc(Cl)cc1 | -6.5 | x | x | -2.5 | x | x | x
SMILES | mABHD4 FP | DAGLB inh | HTRA1 inh | SIAE inh | TCR-CD3 inh | HTRA1 inh conf | SIAE inh conf | others
C=C1c2cccc(O)c2C(=O)C2C(=O)[C@]3(O)C(=O)C(C(N)=O)C(=O)[C@@H](N(C)C)[C@@H]3[C@@H](O)[C@H]12 (stereo partly drawn) | 84.8* | 2.1 | 45.9* | 47.0* | 27.5* | 37.6* | x | BSA probe FL=-4.4;TCR-CD3 inh conf=14.2;mABHD4 conf=16.8
C=CCN1C(=O)[C@]2(OCCC=C[C@H]2C)c2cc(OC)ccc21 | 4.9 | x | x | -1.8 | -1.0 | x | x
Oc1oc(-c2ccccc2)nc1C=Nc1ccccc1 | 6.9 | -3.7 | 0.1 | -0.2 | 8.1 | x | x
Oc1cc(O)cc(/C=C/c2ccc(O)c(O)c2)c1 | 32.1* | 2.7 | 38.5* | 2.1 | 14.4 | 36.5* | x | mABHD4 conf=26.7
CCOc1ccccc1NC(=O)C(OC(=O)c1ccccc1)c1ccccc1 (stereo not drawn) | -8.6 | -9.2 | -23.7 | -3.4 | -2.4 | x | x
Oc1ccc(C2=Nn3c(nnc3-c3ccco3)SC2)cc1O | 43.5* | 3.2 | 43.5* | 29.9* | 22.2* | 34.3 | 16.9 | mABHD4 conf=39.8*
Cn1c2ccccc2c2cc(/C=N/NC(=O)c3cc(O)ccc3O)ccc21 | 52.4* | 6.9 | 63.7* | 49.8* | 42.8* | 63.9* | 5.0 | BSA probe FL=-17.8;TCR-CD3 inh conf=23.2*;mABHD4 conf=0.4
N#C/C(=C\c1ccc(O)c(O)c1)C(=O)Nc1ccccc1 | 73.0* | 31.9 | 68.4* | 10.1 | 12.3 | 177.0* | x | mABHD4 conf=43.0*
O=C(Nc1ccccc1)c1ccc2nc(-c3ccco3)c(-c3ccco3)nc2c1 | 46.7* | 14.5 | 59.4* | 22.4* | 24.1* | -20.0 | -1.5 | mABHD4 conf=21.9
Oc1cc(Br)ccc1C=Nc1ccc(N2CCCCC2)cc1 | 36.3* | 9.4 | 52.5* | 2.9 | 5.1 | 14.2 | x | mABHD4 conf=12.8
Cc1cc(O)c(N=Cc2cc3c(cc2[N+](=O)[O-])OCO3)cc1C | 45.0* | 3.2 | 51.7* | 8.4 | -7.4 | 6.4 | x | mABHD4 conf=20.7
COc1ccc(NC(=S)Nc2ccccc2)cc1 | 0.9 | -0.8 | 3.9 | 10.3 | 0.8 | x | x
Cc1ccc(N=Cc2cccc(O)c2O)c(C)c1 | 48.9* | 13.0 | 84.0* | 20.1* | 9.5 | 42.8* | 8.3 | mABHD4 conf=29.9*
c1ccc2c(c1)Nc1cc3ccccc3cc1S2 | 10.1 | 0.5 | 6.0 | 1.3 | -0.6 | x | x
